The values below come from ChEMBL document CHEMBL1671714, “High-level azithromycin resistance occurs in Neisseria gonorrhoeae as a result of a single point mutation in the 23S rRNA genes” (2010).

The test system of test [1] is Neisseria gonorrhoeae. The test can be described thus: Antimicrobial activity against Neisseria gonorrhoeae expressing wild type 23S rRNA by Etest. The class given is functional. Put shortly: (§1)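 Isolates were revived from −80°C cryopreservative stocks by 18 to 20 h of growth on GC agar base with 1% IsoVitaleX at 36°C under 5% CO2, then subcultured. Erythromycin and azithromycin MICs were read by Etest.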

Test [2] concerns Neisseria gonorrhoeae. Description: Antimicrobial activity against Neisseria gonorrhoeae harboring A2059G mutation in 23S rRNA domain V allele 4 by Etest. The class given is functional. The method, boiled down: as §1
Test [3] concerns Neisseria gonorrhoeae. Description: Antimicrobial activity against Neisseria gonorrhoeae harboring A2059G mutation in 23S rRNA V domain allele 1, allele 2 and allele 4 by Etest. The format is functional. The method, boiled down: as §1
In test [4] the test system is Neisseria gonorrhoeae. The test can be described thus: Antimicrobial activity against Neisseria gonorrhoeae harboring A2059G mutation in 23S rRNA V domain allele 1, allele 3 and allele 4 by Etest. The format is functional. Put shortly:
as §1

Test [5] deals with Neisseria gonorrhoeae. Description: Antimicrobial activity against Neisseria gonorrhoeae isolate 352521 NG-MAST sequence type 1443 harboring A2059G mutation in 23S rRNA V domain allele 1, allele 2, allele 3 and allele 4 selected after 0.5 to 8 mg/L of erythromycin by Etest. The class given is functional. The method, boiled down: (§2)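 Single-colony expansions of the parent isolate (~1 × 10^8 CFU by viable count) were spread on GC agar with 1% IsoVitaleX containing erythromycin in 2-fold steps from 0.5 to 8.0 mg/liter, and incubated 24 h at 36°C under 5% CO2. Growth on the highest-concentration plate was subcultured, confirmed as gonococcus (Gram stain, oxidase, Phadebact GC), and azithromycin and erythromycin MICs were read by Etest. Passages were run in duplicate.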

Test [6] relates to Neisseria gonorrhoeae. The test can be described thus: Antimicrobial activity against Neisseria gonorrhoeae isolate 252611 NG-MAST sequence type 470 harboring A2059G mutation in 23S rRNA V domain allele 1, allele 2, allele 3 and allele 4 selected after 0.5 to 8 mg/L of erythromycin by Etest. The class given is functional. The method, boiled down:
as §2

The subject of test [7] is Neisseria gonorrhoeae. Description: Antimicrobial activity against Neisseria gonorrhoeae isolate 254921 NG-MAST sequence type 649 selected after 2 to 8 mg/L of compound by Etest. The format is functional.
For test [8], the system named is Neisseria gonorrhoeae. The test can be described thus: microbe, parasite or virus in culture. The following applies: isolate 136.
In test [9] the test system is Neisseria gonorrhoeae. Description: microbe, parasite or virus in culture.
In test [10] the test system is Neisseria gonorrhoeae. The test can be described thus: Antimicrobial activity against Neisseria gonorrhoeae isolate 252611 NG-MAST sequence type 470 harboring A2059G mutation in 23S rRNA V domain allele 2 by Etest. The format is functional. The method, boiled down: as §1
Test [11] relates to Neisseria gonorrhoeae. The test can be described thus: microbe, parasite or virus in culture. As to conditions: isolate 352521.
Test [12] has as its system Neisseria gonorrhoeae. Description: Antimicrobial activity against Neisseria gonorrhoeae harboring A2059G mutation in 23S rRNA V domain allele 1, allele 2, allele 3 and allele 4 by Etest. The format is functional. Put shortly: as §1
Test [13] has as its system Neisseria gonorrhoeae. Description: Antimicrobial activity against Neisseria gonorrhoeae isolate 254921 NG-MAST sequence type 649 by Etest. The format is functional. Put shortly:
as §1

For test [14], the system named is Neisseria gonorrhoeae. The test can be described thus: Antimicrobial activity against Neisseria gonorrhoeae isolate 136 NG-MAST sequence type 1704 harboring A2059G mutation in 23S rRNA V domain allele 1, allele 2, allele 3 and allele 4 selected after 0.5 to 8 mg/L of erythromycin by Etest. The class given is functional. Put shortly:
as §2

Test [15] has as its system Neisseria gonorrhoeae. The test can be described thus: microbe, parasite or virus in culture. This is another data set of the same source.
Test [16] relates to Neisseria gonorrhoeae. Description: Antimicrobial activity against Neisseria gonorrhoeae harboring A2059G mutation in 23S rRNA domain V allele 2 by Etest. The class given is functional. The method, boiled down: as §1
Test [17] relates to Neisseria gonorrhoeae. The test can be described thus: Antimicrobial activity against Neisseria gonorrhoeae C2611T mutation in 23S rRNA domain V allele 3 by Etest. The format is functional. The method, boiled down: as §1
Test [18] deals with Neisseria gonorrhoeae. The test can be described thus: Antimicrobial activity against Neisseria gonorrhoeae isolate 254921 NG-MAST sequence type 649 selected after 4 mg/L of erythromycin by Etest. The format is functional, organism-based.

In brackets after ≈: the same amount, converted by molar mass. Activity calls are given as the source filed them. The rule behind the calls is not given here. Where only a bound is given, the exact number is not on record here.

`CC[C@H]1OC(=O)[C@H](C)[C@@H](O[C@H]2C[C@@](C)(OC)[C@@H](O)[C@H](C)O2)[C@H](C)[C@@H](O[C@@H]2O[C@H](C)C[C@H](N(C)C)[C@H]2O)[C@](C)(O)C[C@@H](C)CN(C)[C@H](C)[C@@H](O)[C@]1(C)O` [AZITHROMYCIN]: the MIC with Neisseria gonorrhoeae [1] is 0.06 µg/mL (≈ 0.0801 µM); in the test on Neisseria gonorrhoeae [2], 0.06 µg/mL (≈ 0.0801 µM); in the test with Neisseria gonorrhoeae [3] it was ≥ 256 µg/mL; with Neisseria gonorrhoeae [4], ≥ 256 µg/mL; against Neisseria gonorrhoeae [5], > 256 µg/mL; in the test on Neisseria gonorrhoeae [6], > 256 µg/mL. Further, the MIC with Neisseria gonorrhoeae [7] is 1.5 µg/mL (≈ 2 µM); in the test on Neisseria gonorrhoeae [8], 0.25 µg/mL (≈ 0.334 µM); with Neisseria gonorrhoeae [9] it was 2 µg/mL (≈ 2.67 µM); with Neisseria gonorrhoeae [10], 0.38 µg/mL (≈ 0.507 µM); against Neisseria gonorrhoeae [11], 0.25 µg/mL (≈ 0.334 µM); against Neisseria gonorrhoeae [12] it was ≥ 256 µg/mL. The MIC with Neisseria gonorrhoeae [13] was 0.25 µg/mL (≈ 0.334 µM); against Neisseria gonorrhoeae [14], > 256 µg/mL; in the test on Neisseria gonorrhoeae [15] it was 2 µg/mL (≈ 2.67 µM); with Neisseria gonorrhoeae [16], 0.06 µg/mL (≈ 0.0801 µM); against Neisseria gonorrhoeae [17], 0.06 µg/mL (≈ 0.0801 µM).
For `CC[C@H]1OC(=O)[C@H](C)[C@@H](O[C@H]2C[C@@](C)(OC)[C@@H](O)[C@H](C)O2)[C@H](C)[C@@H](O[C@@H]2O[C@H](C)C[C@H](N(C)C)[C@H]2O)[C@](C)(O)C[C@@H](C)C(=O)[C@H](C)[C@@H](O)[C@]1(C)O` [ERYTHROMYCIN], the results for the MIC against Neisseria gonorrhoeae [7] and in the test with Neisseria gonorrhoeae [13] were 4 µg/mL (≈ 5.45 µM) and 3 µg/mL (≈ 4.09 µM), respectively. Also, in the test on Neisseria gonorrhoeae [18], the outcome was Active.
